Laboratory results from ChEMBL document CHEMBL4118021, “Studies of TAK1-centered polypharmacology with novel covalent TAK1 inhibitors” (Bioorg Med Chem, 2017).
Blank lines part the entries; values can stand above or below the compound they belong to. Active and inactive are the calls of the source. The rule behind the calls is not given here.

Assays:
[1] = target: Mitogen-activated protein kinase kinase kinase 11 (Homo sapiens) (UniProt Q16584); experiment: Inhibition of MLK3 in human SKCO1 cells at 1 uM after 4 hrs using biotin labeled DLKSNNILLLQPIESDDMEHK probe by mass-spectrometric analysis relative to control; type: cell-based
[2] = target: Platelet-derived growth factor receptor alpha (Homo sapiens) (UniProt P16234); experiment: Inhibition of human PDGFRA (575 to 1002 residues) expressed in mammalian expression system assessed as enzyme activity at 1 uM by KINOMEScan assay relative to control; set-up: scale not given: the % may be the effect or the level left
In short: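 In vitro ATP-site competition binding assay across a panel of 456 kinases, with compound tested at 1 and 10 μM.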

[3] = target: Interleukin-1 receptor-associated kinase 1 (Homo sapiens) (UniProt P51617); experiment: Binding affinity to IRAK1 in human NCI-H23 cells at 1 uM by mass spectrometry based pull down assay; type: cell-based
Sequence of Interleukin-1 receptor-associated kinase 1 (Homo sapiens) (P51617 whole entry, looked up): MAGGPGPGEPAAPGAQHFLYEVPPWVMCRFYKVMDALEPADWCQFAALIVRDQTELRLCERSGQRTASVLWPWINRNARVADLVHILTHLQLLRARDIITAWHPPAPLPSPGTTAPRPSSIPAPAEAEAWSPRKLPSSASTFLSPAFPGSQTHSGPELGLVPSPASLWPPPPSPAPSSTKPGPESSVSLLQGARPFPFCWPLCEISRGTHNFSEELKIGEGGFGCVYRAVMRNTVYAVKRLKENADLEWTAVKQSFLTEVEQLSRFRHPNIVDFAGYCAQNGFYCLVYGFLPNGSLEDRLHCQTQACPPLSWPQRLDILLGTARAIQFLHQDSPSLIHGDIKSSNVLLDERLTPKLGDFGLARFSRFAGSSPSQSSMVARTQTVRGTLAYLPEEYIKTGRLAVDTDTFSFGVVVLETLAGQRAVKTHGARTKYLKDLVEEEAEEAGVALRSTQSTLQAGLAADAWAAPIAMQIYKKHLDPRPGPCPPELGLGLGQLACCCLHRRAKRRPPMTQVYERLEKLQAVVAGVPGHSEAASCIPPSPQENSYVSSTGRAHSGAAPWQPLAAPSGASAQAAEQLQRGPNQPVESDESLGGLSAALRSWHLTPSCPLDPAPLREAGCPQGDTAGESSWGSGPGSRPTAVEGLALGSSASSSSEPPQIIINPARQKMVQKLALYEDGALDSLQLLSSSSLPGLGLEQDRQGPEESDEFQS

[4] = target: T1, Dual specificity mitogen-activated protein kinase kinase 5 (Homo sapiens) (UniProt Q13163); experiment: Binding affinity to MAP2K5 in human NCI-H358 cells at 1 uM by mass spectrometry based pull down assay; type: cell-based
T1 sequence (whole entry): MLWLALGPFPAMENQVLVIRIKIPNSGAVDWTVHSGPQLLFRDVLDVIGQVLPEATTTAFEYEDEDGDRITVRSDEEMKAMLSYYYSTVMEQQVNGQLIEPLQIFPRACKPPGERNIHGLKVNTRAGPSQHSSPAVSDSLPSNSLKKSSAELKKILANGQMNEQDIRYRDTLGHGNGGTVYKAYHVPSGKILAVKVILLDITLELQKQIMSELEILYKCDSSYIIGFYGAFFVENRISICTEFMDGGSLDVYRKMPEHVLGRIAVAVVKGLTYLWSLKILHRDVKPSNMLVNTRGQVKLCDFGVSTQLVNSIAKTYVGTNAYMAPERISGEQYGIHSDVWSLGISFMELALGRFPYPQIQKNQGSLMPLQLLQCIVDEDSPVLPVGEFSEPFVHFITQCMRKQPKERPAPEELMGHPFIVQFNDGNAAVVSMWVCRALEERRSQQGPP

[5] = target: Aurora kinase B (Homo sapiens) (UniProt Q96GD4); experiment: Binding affinity to AURKB in human NCI-H358 cells at 1 uM by mass spectrometry based pull down assay; type: cell-based
Sequence of Aurora kinase B (Homo sapiens) (Q96GD4 whole entry): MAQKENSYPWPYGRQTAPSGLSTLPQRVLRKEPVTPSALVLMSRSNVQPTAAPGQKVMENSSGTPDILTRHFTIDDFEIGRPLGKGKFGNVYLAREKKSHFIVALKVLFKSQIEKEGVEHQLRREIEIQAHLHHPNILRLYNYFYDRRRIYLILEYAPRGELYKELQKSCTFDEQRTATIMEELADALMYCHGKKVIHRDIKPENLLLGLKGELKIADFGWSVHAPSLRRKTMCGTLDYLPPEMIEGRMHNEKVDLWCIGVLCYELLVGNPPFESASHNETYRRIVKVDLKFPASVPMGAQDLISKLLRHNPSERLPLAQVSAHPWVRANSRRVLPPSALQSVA

[6] = target: Deaminated glutathione amidase (Homo sapiens) (UniProt Q86X76); experiment: Binding affinity to NIT1 in human NCI-H23 cells at 1 uM by mass spectrometry based pull down assay; type: cell-based
[7] = target: E3 ubiquitin-protein ligase UBR4 (Homo sapiens) (UniProt Q5T4S7); experiment: Binding affinity to UBR4 in human NCI-H358 cells at 1 uM by mass spectrometry based pull down assay; type: cell-based
[8] = target: ATP-dependent RNA helicase DDX3X (Homo sapiens) (UniProt O00571); experiment: Binding affinity to DDX3X in human NCI-H358 cells at 1 uM by mass spectrometry based pull down assay; type: cell-based
[9] = target: DnaJ homolog subfamily A member 1 (Homo sapiens) (UniProt P31689); experiment: Binding affinity to DNAJA1 in human NCI-H358 cells at 1 uM by mass spectrometry based pull down assay; type: cell-based
[10] = target: Peroxiredoxin-6 (Homo sapiens) (UniProt P30041); experiment: Binding affinity to PRDX6 in human NCI-H23 cells at 1 uM by mass spectrometry based pull down assay; type: cell-based
[11] = target: Protein transport protein Sec16A (Homo sapiens) (UniProt O15027); experiment: Binding affinity to SEC16A in human NCI-H358 cells at 1 uM by mass spectrometry based pull down assay; type: cell-based
Sequence of Protein transport protein Sec16A (Homo sapiens) (O15027 whole entry): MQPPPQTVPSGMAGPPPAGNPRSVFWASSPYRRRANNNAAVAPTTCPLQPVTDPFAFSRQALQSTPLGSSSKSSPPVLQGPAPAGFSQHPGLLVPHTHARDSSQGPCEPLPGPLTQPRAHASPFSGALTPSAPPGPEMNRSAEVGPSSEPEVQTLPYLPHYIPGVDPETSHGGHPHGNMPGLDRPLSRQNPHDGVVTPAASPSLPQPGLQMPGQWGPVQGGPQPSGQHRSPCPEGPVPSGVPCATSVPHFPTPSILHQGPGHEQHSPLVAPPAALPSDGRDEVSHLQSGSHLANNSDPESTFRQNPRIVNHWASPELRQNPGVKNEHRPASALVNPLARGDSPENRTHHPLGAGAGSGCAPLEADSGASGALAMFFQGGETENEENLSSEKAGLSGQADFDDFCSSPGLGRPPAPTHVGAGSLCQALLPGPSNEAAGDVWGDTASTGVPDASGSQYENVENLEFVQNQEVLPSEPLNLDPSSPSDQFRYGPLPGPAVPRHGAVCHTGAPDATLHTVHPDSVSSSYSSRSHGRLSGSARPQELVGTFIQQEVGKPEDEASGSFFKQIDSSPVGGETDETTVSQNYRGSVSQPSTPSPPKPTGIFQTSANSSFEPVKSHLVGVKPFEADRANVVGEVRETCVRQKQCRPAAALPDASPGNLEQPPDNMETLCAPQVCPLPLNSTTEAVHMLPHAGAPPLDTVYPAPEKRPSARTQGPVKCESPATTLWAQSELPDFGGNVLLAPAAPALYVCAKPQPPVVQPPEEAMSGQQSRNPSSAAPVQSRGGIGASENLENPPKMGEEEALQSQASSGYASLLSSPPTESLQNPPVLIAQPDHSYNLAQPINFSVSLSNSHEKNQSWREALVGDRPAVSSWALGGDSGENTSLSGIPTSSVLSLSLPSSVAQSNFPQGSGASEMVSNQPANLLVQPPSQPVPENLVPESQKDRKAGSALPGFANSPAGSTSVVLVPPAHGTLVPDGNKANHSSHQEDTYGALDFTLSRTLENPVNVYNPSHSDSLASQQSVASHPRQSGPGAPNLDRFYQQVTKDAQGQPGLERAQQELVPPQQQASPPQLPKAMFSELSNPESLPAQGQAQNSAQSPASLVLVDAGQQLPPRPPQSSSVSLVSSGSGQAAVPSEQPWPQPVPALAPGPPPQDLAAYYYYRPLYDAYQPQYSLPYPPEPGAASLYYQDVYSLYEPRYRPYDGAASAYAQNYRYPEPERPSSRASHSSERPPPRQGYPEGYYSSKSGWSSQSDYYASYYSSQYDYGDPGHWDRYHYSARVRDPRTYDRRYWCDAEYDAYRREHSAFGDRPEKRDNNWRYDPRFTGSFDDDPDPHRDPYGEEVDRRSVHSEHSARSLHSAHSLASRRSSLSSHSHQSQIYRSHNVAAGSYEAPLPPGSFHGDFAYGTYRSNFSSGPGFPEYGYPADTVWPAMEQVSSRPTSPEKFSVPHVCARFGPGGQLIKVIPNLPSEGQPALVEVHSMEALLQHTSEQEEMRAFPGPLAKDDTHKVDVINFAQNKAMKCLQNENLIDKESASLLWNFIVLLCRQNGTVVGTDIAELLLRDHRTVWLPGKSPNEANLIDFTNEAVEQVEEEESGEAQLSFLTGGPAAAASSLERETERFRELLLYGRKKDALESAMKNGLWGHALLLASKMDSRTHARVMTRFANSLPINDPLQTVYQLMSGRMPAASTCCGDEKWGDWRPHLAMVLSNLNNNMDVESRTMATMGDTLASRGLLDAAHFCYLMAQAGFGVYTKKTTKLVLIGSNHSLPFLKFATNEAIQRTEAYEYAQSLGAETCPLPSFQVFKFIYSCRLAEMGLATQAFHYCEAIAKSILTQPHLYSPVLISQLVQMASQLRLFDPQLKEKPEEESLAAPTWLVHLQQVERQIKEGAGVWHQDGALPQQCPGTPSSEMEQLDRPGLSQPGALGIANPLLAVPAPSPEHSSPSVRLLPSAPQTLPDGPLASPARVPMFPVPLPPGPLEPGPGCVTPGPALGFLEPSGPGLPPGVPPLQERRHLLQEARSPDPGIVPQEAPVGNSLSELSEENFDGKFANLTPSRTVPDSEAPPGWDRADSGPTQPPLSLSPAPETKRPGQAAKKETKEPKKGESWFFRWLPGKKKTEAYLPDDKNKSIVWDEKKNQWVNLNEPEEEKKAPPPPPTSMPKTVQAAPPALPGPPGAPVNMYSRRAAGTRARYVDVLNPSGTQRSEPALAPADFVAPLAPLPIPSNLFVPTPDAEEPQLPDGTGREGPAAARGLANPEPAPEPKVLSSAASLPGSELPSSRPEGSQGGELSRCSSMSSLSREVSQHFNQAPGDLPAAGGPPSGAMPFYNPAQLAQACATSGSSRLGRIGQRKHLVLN

[12] = target: ATP synthase F(1) complex subunit alpha, mitochondrial (Homo sapiens) (UniProt P25705); experiment: Binding affinity to ATP5A1 in human NCI-H358 cells at 1 uM by mass spectrometry based pull down assay; type: cell-based
[13] = target: Reticulon-4 (Homo sapiens) (UniProt Q9NQC3); experiment: Binding affinity to RTN4 in human NCI-H23 cells at 1 uM by mass spectrometry based pull down assay; type: cell-based
[14] = target: Vesicle-fusing ATPase (Homo sapiens) (UniProt P46459); experiment: Binding affinity to NSF in human NCI-H358 cells at 1 uM by mass spectrometry based pull down assay; type: cell-based
[15] = target: 80S Ribosome (Homo sapiens) (UniProt P08865+P42677+P62753+P15880+P23396+P61247+P62701+P22090+P46782+P62081+P62241+P46781+P46783+P62280+P25398+P62277+P62263+P62841+P62244+P62249+P08708+P62269+P39019+P60866+P63220+P62266+P62847+P62851+P62854+P62979+P62857+P62273+P62861+P39023+P36578+P46777+Q02878+P18124+P62424+P62917+P32969+P27635+P62906+P62913+P30050+P26373+P40429+P50914+P61313+P18621+Q07020+Q02543+P84098+P46778+P35268+P62829+P62750+P83731+P61254+P61353+P46776+P46779+P47914+P62888+P62899+P62910+P49207+P42766+P18077+Q9Y3U8+P83881+P61927+P61513+P63173+P62891+P62945+P05388+P05386); experiment: Binding affinity to RPS10 in human NCI-H23 cells at 1 uM by mass spectrometry based pull down assay; type: cell-based
[16] = target: Tyrosine-protein kinase Yes (Homo sapiens) (UniProt P07947); experiment: Binding affinity to YES1 in human NCI-H358 cells at 1 uM by mass spectrometry based pull down assay; type: cell-based
[17] = target: Catenin alpha-1 (Homo sapiens) (UniProt P35221); experiment: Binding affinity to CTNNA1 in human NCI-H358 cells at 1 uM by mass spectrometry based pull down assay; type: cell-based
[18] = target: Small proline-rich protein 3 (Homo sapiens) (UniProt Q9UBC9); experiment: Binding affinity to SPRR3 in human NCI-H358 cells at 1 uM by mass spectrometry based pull down assay; type: cell-based
Sequence of Small proline-rich protein 3 (Homo sapiens) (Q9UBC9 whole entry): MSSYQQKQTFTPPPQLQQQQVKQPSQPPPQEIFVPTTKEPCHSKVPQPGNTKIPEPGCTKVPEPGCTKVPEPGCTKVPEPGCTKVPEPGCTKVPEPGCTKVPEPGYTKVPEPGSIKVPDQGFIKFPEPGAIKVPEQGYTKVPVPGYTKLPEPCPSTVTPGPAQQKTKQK

[19] = target: Serine/threonine-protein kinase 38 (Homo sapiens) (UniProt Q15208); experiment: Inhibition of NDR1 in human SKCO1 cells at 1 uM after 4 hrs using biotin labeled DIKPDNLLLDSK probe by mass-spectrometric analysis relative to control; type: cell-based
Sequence of Serine/threonine-protein kinase 38 (Homo sapiens) (Q15208 2-465 limits assumed): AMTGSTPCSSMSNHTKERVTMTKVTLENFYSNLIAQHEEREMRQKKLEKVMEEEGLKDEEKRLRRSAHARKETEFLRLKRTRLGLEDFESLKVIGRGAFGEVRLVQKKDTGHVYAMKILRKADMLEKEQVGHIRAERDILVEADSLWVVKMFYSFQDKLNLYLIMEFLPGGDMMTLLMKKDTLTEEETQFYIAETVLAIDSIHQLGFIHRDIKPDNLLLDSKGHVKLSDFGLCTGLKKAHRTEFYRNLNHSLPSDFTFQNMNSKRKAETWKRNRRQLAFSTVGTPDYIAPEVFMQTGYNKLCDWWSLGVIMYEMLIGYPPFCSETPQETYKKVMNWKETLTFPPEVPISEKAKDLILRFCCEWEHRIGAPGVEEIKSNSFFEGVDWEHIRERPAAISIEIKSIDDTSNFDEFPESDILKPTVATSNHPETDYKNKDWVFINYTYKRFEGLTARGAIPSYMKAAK

[20] = target: Tyrosine-protein kinase receptor UFO (Homo sapiens) (UniProt P30530); experiment: Inhibition of AXL in human SKCO1 cells at 1 uM after 4 hrs using biotin labeled NCMLNENMSVCVADFGLSKK probe by mass-spectrometric analysis relative to control; type: cell-based
Sequence of Tyrosine-protein kinase receptor UFO (Homo sapiens) (P30530 whole entry): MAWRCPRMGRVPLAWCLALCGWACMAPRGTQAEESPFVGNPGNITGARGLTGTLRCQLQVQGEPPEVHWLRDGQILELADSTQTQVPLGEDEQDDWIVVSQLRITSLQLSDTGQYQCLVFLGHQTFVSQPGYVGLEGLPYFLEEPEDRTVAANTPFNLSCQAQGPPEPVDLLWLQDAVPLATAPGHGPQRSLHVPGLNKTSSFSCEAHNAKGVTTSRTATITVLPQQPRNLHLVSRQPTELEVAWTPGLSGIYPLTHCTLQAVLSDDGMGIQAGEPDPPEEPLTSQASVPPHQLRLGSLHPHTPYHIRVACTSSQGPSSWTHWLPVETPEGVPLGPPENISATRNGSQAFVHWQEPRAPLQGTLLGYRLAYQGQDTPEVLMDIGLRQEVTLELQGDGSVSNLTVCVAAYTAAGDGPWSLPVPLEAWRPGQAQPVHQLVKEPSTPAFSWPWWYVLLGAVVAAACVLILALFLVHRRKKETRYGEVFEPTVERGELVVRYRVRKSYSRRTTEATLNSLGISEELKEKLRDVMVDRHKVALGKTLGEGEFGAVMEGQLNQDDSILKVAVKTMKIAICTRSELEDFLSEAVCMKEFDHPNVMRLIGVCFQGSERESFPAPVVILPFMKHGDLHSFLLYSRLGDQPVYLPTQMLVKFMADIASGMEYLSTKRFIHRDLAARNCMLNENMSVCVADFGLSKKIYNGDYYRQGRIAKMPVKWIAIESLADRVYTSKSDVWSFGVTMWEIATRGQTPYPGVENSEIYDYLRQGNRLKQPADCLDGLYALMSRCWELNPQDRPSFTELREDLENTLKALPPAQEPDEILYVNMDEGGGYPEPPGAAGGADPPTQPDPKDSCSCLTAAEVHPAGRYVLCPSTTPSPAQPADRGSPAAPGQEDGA

Compound: COc1cc(O)c2c(c1)/C=C/C[C@H](O)[C@H](O)C(=O)/C=C\C[C@H](C)OC2=O
inhibition [1]: -1.7%
Activity [2]: 44%

Activity [3]: Active
Activity [4]: Active
Activity [5]: Active
Activity [6]: Active
Activity [7]: Active
Activity [8]: Active
Activity [9]: Active
Activity [10]: Active
Activity [11]: Active
Activity [12]: Active
Activity [13]: Active
Activity [14]: Active
Activity [15]: Active
Activity [16]: Active
Activity [17]: Active
Activity [18]: Active
Compound: C=CC(=O)Nc1ccccc1Nc1nc(Nc2ccc(N3CCN(CCOCCOCCOCCNC(=O)CCCC[C@@H]4SC[C@@H]5NC(=O)N[C@@H]54)CC3)cc2)ncc1Cl

Compound: C=CC(=O)Nc1ccccc1Nc1nc(Nc2ccc(N3CCN(C)CC3)cc2)ncc1Cl
inhibition [19]: -4.9%
inhibition [20]: 27.2%
